Test results: ChEMBL document CHEMBL1144493, “Synthesis and biological evaluation of dihydrofuran-fused perhydrophenanthrenes as a new anti-influenza agent having novel structural characteristic” (Bioorg Med Chem, 2007)
The source made the active and inactive calls. The rule behind the calls is not given here.

What was measured:
Influenza A virus [1] = test: Antiviral activity against influenza virus A virus A/PR/8/34 (H1N1) at 100 uM; type: functional, organism-based
In short: (§1)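 PBS-washed confluent MDCK monolayers were inoculated with virus in serum-free MEM and adsorbed for 45 min at room temperature. They were then cultured in agar medium with drug at 100 µM or 1% DMSO as control. Results are percent of control, mean ± SD of three experiments. Drug stocks were in DMSO, final DMSO <1%.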

Influenza A virus [2] = test: Inhibition of influenza A virus A/Aichi/2/68 virus proliferation in MDCK cells; type: functional, organism-based
Influenza B virus [3] = test: Antiviral activity against influenza B virus B/Lee at 100 uM; type: functional, organism-based; in short: as §1
Influenza A virus [4] = test: Inhibition of influenza A virus A/Aichi/2/68 proliferation in MDCK cells at 10 uM relative to control; type: functional; set-up: scale not given: the % may be the effect or the level left
MDCK = test: Cytotoxicity against MDCK cells at 100 uM by MTT assay; type: cell-based, Canis lupus familiaris; conditions: dog
In short: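 Subconfluent MDCK cells (10⁴ cells/well) were exposed for 24 h to compound at 100 or 200 µM in MEM with 2% FBS; control was 1% DMSO. MTT was then added and OD read at 570 nm. Values are mean ± SD of three measurements.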

Influenza A virus [5] = test: Antiviral activity against influenza A virus A/NWS/33 (H1N1) at 100 uM; type: functional, organism-based; in short: as §1
Influenza B virus [6] = test: Antiviral activity against influenza B virus B/Singapore/222/79 at 100 uM; type: functional; in short: as §1
Influenza A virus [7] = test: Antiviral activity against influenza A virus A/USSR/92/77 (H1N1) at 100 uM; type: functional, organism-based; in short: as §1
Influenza A virus [8] = test: Anti-influenza activity against influenza A virus A/Aichi/2/68 in MDCK cells administered at 100 uM within 1 hrs post infection; type: functional, organism-based
In short: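 MDCK cells were infected with A/Aichi/2/68 (H3N2) under drug-free conditions and then given drug at 100 µM after delays of 0–10 h at 37 °C. The paper describes a one-step growth design at MOI 5 PFU/cell with 1-h drug treatment. Virus yield was measured by plaque titration after 24 h total, as % of 1% DMSO control, mean ± SD of three experiments.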

| Structure (SMILES) | Activity (Influenza A virus [1]) | Activity (Influenza A virus [2]) | Activity (Influenza B virus [3]) | Activity (Influenza A virus [4]) [%] | Activity (MDCK) | Activity (Influenza A virus [5]) | Activity (Influenza B virus [6]) | Activity (Influenza A virus [7]) | Activity (Influenza A virus [8]) |
| --- | --- | --- | --- | --- | --- | --- | --- | --- | --- |
| CC(C)C(Oc1ccc2c(c1)C[C@H]1OC=C3[C@H]1[C@@]2(C#N)CCCC31OCCO1)(C(C)C)C(C)C | Active | Dose-dependent effect | Active | 30 | Not Active | Active | Active | Active |  |
| N#C[C@]12CCC3(OCCO3)C3=CO[C@H](Cc4cc(OC(F)(F)F)ccc41)[C@@H]32 | Active | Dose-dependent effect | Active | 30 | Not Active | Active | Active | Active | Active |
